According to ChEMBL document CHEMBL1828566, “Synthesis of 4β-triazole-podophyllotoxin derivatives by azide-alkyne cycloaddition and biological evaluation as potential antitumor agents” (Eur J Med Chem, 2011):
Counter-ions that a name gives are not always drawn.

Experiments:
HeLa [1] = test: Cytotoxicity against human HeLa cells after 2 days by MTT assay; format: functional, cell-based; settings: 48 h
Summary of the method: (§1)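 Exponentially growing cells were seeded in 96-well plates, precultured 1 day, exposed to test compounds over a range of concentrations, then incubated 2 more days.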

[2] = Cytotoxicity against human K562/A02 cells after 2 days by MTT assay; format: functional, cell-based; settings: K562/A02, 48 h; summary of the method: as §1
K562 [3] = test: Cytotoxicity against human K562 cells after 2 days by MTT assay; format: functional, cell-based; settings: K562, 48 h; summary of the method: as §1
[4] = Selectivity index, ratio of IC50 for VP-16 to compound for human K562/A02 cells after 2 days by MTT assay; format: functional
HeLa [5] = test: Selectivity index, ratio of IC50 for VP-16 to compound for human HeLa cells after 2 days by MTT assay; format: functional
K562 [6] = test: Selectivity index, ratio of IC50 for VP-16 to compound for human K562 cells after 2 days by MTT assay; format: functional

Structure (SMILES) | IC50 (HeLa [1]) [nM] | IC50 [2] [nM] | IC50 (K562 [3]) [nM] | Ratio IC50 [4] | Ratio IC50 (HeLa [5]) | Ratio IC50 (K562 [6])
COC(=O)c1cn([C@@H]2c3cc4c(cc3[C@@H](c3cc(OC)c(OC)c(OC)c3)[C@H]3C(=O)OC[C@@H]32)OCO4)nn1 | 1120 | 2070 | 4150 |  |  | 
COc1cc([C@@H]2c3cc4c(cc3[C@@H](n3cc(C(=O)O)nn3)[C@H]3COC(=O)[C@H]23)OCO4)cc(OC)c1OC | > 10000 | 8870 | 5400 |  |  | 
COc1cc([C@@H]2c3cc4c(cc3[C@@H](n3cc(CCC(=O)O)nn3)[C@H]3COC(=O)[C@H]23)OCO4)cc(OC)c1OC | > 10000 | > 10000 | > 10000 |  |  | 
COc1cc([C@@H]2c3cc4c(cc3[C@@H](n3cc(-c5cccnc5)nn3)[C@H]3COC(=O)[C@H]23)OCO4)cc(OC)c1OC | 35300 | > 10000 | > 10000 |  |  | 
COc1cc([C@@H]2c3cc4c(cc3[C@@H](n3cc(CNc5ccc(C)cc5)nn3)[C@H]3COC(=O)[C@H]23)OCO4)cc(OC)c1OC | 845 | 520 | 470 |  |  | 
COc1cc([C@@H]2c3cc4c(cc3[C@@H](n3cc(C(=O)Nc5ccccc5Cl)nn3)[C@H]3COC(=O)[C@H]23)OCO4)cc(OC)c1OC | 82 | 59 | 53 | >40 | >40 | >40
COc1cc([C@@H]2c3cc4c(cc3[C@@H](n3cc(CN(C)C)nn3)[C@H]3COC(=O)[C@H]23)OCO4)cc(OC)c1OC | > 10000 | > 10000 | > 10000 |  |  | 
CCN(CC)C(=O)c1cn([C@@H]2c3cc4c(cc3[C@@H](c3cc(OC)c(OC)c(OC)c3)[C@H]3C(=O)OC[C@@H]32)OCO4)nn1 | > 10000 | > 10000 | > 10000 |  |  | 
COC(=O)c1cnnn1[C@@H]1c2cc3c(cc2[C@@H](c2cc(OC)c(OC)c(OC)c2)[C@H]2C(=O)OC[C@@H]21)OCO3 | 420 | 600 | 400 |  |  | 
COc1cc([C@@H]2c3cc4c(cc3[C@@H](n3nncc3-c3cccnc3)[C@H]3COC(=O)[C@H]23)OCO4)cc(OC)c1OC | 1460 | 1230 | 390 |  |  | 
COc1cc([C@@H]2c3cc4c(cc3[C@@H](n3cc(C(=O)Nc5ccc(C)cc5)nn3)[C@H]3COC(=O)[C@H]23)OCO4)cc(OC)c1OC | > 100000 | > 100000 | > 100000 |  |  | 
COc1cc([C@@H]2c3cc4c(cc3[C@@H](n3nncc3C(=O)Nc3ccc(C)cc3)[C@H]3COC(=O)[C@H]23)OCO4)cc(OC)c1OC | > 10000 | 19800 | 5100 |  |  | 
CCOC(=O)c1cn([C@@H]2c3cc4c(cc3[C@@H](c3cc(OC)c(OC)c(OC)c3)[C@H]3C(=O)OC[C@@H]32)OCO4)nn1 | 3530 | 2210 | 4250 |  |  | 
CCOC(=O)c1cnnn1[C@@H]1c2cc3c(cc2[C@@H](c2cc(OC)c(OC)c(OC)c2)[C@H]2C(=O)OC[C@@H]21)OCO3 | 920 | 690 | 850 |  |  | 
COc1cc([C@@H]2c3cc4c(cc3[C@@H](n3cc(CNc5ccccc5)nn3)[C@H]3COC(=O)[C@H]23)OCO4)cc(OC)c1OC | 2360 | 5960 | 5730 |  |  | 
COc1cccc2c1C(=O)c1c(O)c3c(c(O)c1C2=O)C[C@@](O)(C(=O)CO)C[C@@H]3O[C@H]1C[C@H](N)[C@H](O)[C@H](C)O1 [DOXORUBICIN HYDROCHLORIDE] | 430 | 19200 | 360 |  |  | 
COc1cc([C@@H]2c3cc4c(cc3[C@@H](O[C@@H]3O[C@@H]5CO[C@@H](C)O[C@H]5[C@H](O)[C@H]3O)[C@H]3COC(=O)[C@H]23)OCO4)cc(OC)c1O [ETOPOSIDE] | 6270 | 152000 | 2110 |  |  | 
COc1cc([C@@H]2c3cc4c(cc3[C@H](O)[C@H]3COC(=O)[C@H]23)OCO4)cc(OC)c1OC [PODOFILOX] | 100 | 170 | 30 |  |  | 
